The test system of series [1] is MCF7. The series is described as follows: Cytotoxicity against human MCF7 cells assessed as reduction in cell viability at 200 uM after 24 hrs by MTS assay. It counts as functional, cell-based. A digest of the protocol:
(§1)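 Single-concentration screen: exponentially growing HepG2 or MCF-7 cells were exposed to compounds for 24 h, and viability was read by MTS relative to control. DMSO (0.5%) was the solvent control; etoposide was the positive control.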
On the technique in general: Tetrazolium assays rely on reduction of a dye to a coloured formazan, in cell work by metabolically active cells.

The test system of series [2] is HepG2. The experiment in a line: Cytotoxicity against human HepG2 cells assessed as reduction in cell viability at 200 uM after 24 hrs by MTS assay. The series is classed as functional, cell-based. A digest of the protocol: as §1
In series [3] the target is T1, DNA topoisomerase 2-alpha (Homo sapiens, UniProt P11388). The experiment in a line: (§2) Poison activity at human topoisomerase-2alpha assessed as linear DNA formation at […] using supercoiled pBR322 DNA as substrate after 60 mins by ethidium bromide staining based agarose gel electrophoresis method (reference value: […]). As to conditions: 1 h.
T1 sequence (P11388 whole entry): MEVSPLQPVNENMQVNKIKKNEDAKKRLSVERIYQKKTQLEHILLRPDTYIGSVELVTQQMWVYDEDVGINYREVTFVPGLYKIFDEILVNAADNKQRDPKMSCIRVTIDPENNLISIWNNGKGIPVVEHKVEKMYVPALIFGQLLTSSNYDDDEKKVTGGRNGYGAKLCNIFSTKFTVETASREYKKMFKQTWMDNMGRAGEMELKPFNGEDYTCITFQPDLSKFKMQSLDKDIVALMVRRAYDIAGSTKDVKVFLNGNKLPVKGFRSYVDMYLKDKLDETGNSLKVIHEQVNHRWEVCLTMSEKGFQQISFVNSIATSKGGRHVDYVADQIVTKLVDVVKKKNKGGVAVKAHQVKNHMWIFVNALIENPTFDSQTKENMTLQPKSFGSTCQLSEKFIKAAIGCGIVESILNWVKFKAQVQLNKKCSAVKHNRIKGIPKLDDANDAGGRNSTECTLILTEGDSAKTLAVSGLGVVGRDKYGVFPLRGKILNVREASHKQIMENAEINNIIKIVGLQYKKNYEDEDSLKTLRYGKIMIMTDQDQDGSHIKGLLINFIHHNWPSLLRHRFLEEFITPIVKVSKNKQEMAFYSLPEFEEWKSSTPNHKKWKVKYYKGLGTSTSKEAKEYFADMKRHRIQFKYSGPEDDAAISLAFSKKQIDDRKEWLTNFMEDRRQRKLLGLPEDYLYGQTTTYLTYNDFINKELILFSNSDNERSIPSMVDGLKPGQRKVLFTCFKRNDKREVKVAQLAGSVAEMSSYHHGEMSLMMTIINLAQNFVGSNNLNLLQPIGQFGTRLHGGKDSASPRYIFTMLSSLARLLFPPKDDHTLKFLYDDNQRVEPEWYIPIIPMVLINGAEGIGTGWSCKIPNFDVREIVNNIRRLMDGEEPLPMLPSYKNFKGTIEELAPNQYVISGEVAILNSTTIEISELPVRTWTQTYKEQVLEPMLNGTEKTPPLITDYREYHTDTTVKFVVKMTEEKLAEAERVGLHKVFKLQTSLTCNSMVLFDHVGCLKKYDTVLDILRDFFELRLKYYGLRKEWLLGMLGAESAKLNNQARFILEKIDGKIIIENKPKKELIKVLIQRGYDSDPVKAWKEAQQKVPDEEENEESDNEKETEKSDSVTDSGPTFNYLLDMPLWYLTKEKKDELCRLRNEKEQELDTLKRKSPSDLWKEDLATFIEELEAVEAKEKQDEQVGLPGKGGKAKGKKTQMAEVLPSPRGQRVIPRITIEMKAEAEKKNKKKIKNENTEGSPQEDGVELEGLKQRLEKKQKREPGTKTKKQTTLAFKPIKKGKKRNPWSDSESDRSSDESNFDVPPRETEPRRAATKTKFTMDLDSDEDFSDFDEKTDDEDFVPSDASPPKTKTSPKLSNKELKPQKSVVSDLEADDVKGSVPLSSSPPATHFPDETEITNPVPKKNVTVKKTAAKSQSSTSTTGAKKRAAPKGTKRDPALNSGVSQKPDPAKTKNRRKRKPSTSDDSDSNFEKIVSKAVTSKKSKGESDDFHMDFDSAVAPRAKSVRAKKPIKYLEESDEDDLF
For series [4], the target named is T1, DNA topoisomerase 2-alpha. The experiment in a line: Poison activity at human topoisomerase-2alpha assessed as linear DNA formation at 50 uM using supercoiled pBR322 DNA as substrate after 60 mins by ethidium bromide staining based agarose gel electrophoresis method (reference value: 1.77 %). As to conditions: 1 h.
Series [5] addresses DNA topoisomerase 2-beta (Homo sapiens) (UniProt Q02880). The experiment in a line: Inhibition of human topoisomerase-2beta mediated decatenation at 125 uM using kinetoplast DNA as substrate after 30 mins in presence of ATP by ethidium bromide staining-based gel electrophoresis method relative to control. Further details: scale not given: the % may be the effect or the level left. A digest of the protocol: (§3)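 One U of human topo IIα or IIβ with 200 ng kDNA, 30 min at 37 °C in 50 mM Tris-HCl pH 7.5, 125 mM NaCl, 10 mM MgCl2, 5 mM DTT, 0.5 mM EDTA, 0.1 mg/ml BSA, 1 mM ATP. Compounds (3.9–500 µM, 1% DMSO final) were added before the enzyme. Reactions were stopped with chloroform/isoamyl alcohol, run on a 1% TAE gel and stained with EtBr; inhibition came from band densitometry, in duplicate.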

The target is the same in series [6]. The series is described as follows: (§4) Inhibition of human topoisomerase-2beta mediated decatenation at […] using kinetoplast DNA as substrate after 30 mins in presence of ATP by ethidium bromide staining-based gel electrophoresis method relative to control. The arrangement: scale not given: the % may be the effect or the level left.
For series [7], the target named is T1, DNA topoisomerase 2-alpha. The experiment in a line: Poison activity at human topoisomerase-2alpha assessed as linear DNA formation at 500 uM using supercoiled pBR322 DNA as substrate after 60 mins by ethidium bromide staining based agarose gel electrophoresis method (reference value: […]). Particulars: 1 h.
Series [8] has as its target DNA topoisomerase 2-beta (Homo sapiens) (UniProt Q02880). The series is described as follows: Inhibition of human topoisomerase-2beta mediated decatenation at 500 uM using kinetoplast DNA as substrate after 30 mins in presence of ATP by ethidium bromide staining-based gel electrophoresis method relative to control. The arrangement: scale not given: the % may be the effect or the level left. Put shortly: as §3

The target in series [9] is T1, DNA topoisomerase 2-alpha. The series is described as follows: Inhibition of human topoisomerase-2alpha mediated decatenation at 500 uM using kinetoplast DNA as substrate after 30 mins in presence of ATP by ethidium bromide staining-based gel electrophoresis method relative to control. The arrangement: scale not given: the % may be the effect or the level left.
Series [10] addresses T1, DNA topoisomerase 2-alpha. The experiment in a line: Inhibition of human topoisomerase-2alpha mediated decatenation at 125 uM using kinetoplast DNA as substrate after 30 mins in presence of ATP by ethidium bromide staining-based gel electrophoresis method relative to control. The arrangement: scale not given: the % may be the effect or the level left.
Series [11] has as its target T1, DNA topoisomerase 2-alpha. The series is described as follows: Poison activity at human topoisomerase-2alpha assessed as linear DNA formation using supercoiled pBR322 DNA as substrate after 60 mins by ethidium bromide staining based agarose gel electrophoresis method. Particulars: 1 h.
For series [12], the target named is DNA topoisomerase 2-beta (Homo sapiens) (UniProt Q02880). Described as §4. The arrangement: scale not given: the % may be the effect or the level left. The source holds these as a separate data set.
DNA topoisomerase 2-beta (Homo sapiens), sequence (Q02880 whole entry): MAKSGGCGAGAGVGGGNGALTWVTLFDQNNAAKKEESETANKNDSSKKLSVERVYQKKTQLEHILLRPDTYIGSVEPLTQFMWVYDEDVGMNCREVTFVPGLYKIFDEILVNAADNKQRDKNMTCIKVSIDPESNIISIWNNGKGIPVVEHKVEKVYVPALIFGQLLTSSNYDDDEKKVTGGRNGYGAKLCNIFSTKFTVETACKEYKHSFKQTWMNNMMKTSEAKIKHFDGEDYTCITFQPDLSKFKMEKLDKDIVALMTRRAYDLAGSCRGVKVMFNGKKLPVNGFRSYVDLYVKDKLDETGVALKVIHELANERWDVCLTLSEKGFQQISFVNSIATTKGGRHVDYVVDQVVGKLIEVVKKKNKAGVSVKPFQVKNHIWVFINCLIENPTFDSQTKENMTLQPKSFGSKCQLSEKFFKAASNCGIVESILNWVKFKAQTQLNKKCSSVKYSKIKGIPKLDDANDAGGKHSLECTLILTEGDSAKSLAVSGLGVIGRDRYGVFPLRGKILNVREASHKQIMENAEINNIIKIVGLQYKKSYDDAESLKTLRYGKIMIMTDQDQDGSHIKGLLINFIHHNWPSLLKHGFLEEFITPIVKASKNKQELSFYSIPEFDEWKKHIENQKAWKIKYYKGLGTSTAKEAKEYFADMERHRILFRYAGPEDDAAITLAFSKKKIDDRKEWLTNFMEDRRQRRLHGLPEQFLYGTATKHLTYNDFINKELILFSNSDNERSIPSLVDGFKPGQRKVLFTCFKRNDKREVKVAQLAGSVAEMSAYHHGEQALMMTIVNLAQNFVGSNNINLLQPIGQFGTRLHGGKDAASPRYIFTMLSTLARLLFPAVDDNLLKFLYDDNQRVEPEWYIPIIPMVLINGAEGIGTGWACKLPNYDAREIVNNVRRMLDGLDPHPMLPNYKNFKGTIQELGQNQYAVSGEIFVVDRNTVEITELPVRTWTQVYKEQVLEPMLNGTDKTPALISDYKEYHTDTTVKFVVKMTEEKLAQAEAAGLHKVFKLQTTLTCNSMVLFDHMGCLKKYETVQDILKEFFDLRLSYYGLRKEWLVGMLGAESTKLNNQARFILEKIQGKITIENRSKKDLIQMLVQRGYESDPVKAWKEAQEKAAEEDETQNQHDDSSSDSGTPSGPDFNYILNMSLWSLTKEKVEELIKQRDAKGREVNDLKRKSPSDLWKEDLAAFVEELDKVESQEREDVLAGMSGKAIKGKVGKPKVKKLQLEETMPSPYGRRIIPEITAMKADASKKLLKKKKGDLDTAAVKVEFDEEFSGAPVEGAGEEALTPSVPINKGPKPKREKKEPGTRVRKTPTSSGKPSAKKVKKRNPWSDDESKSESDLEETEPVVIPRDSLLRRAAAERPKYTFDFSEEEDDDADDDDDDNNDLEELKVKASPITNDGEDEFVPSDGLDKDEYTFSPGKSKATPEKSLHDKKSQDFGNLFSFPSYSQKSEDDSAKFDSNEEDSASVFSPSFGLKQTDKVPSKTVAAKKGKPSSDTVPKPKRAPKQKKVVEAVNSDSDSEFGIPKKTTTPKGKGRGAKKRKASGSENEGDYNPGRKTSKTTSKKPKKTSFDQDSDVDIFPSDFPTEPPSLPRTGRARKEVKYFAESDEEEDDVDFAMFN
The target of series [13] is T1, DNA topoisomerase 2-alpha. Described as §2. As to conditions: 1 h. This is another data set of the same source.
The subject of series [14] is HepG2. The experiment in a line: Cytotoxicity against human HepG2 cells assessed as reduction in cell viability after 24 hrs by MTT assay. It counts as functional, cell-based. As to conditions: HepG2, 24 h.
In series [15] the target is T1, DNA topoisomerase 2-alpha. The experiment in a line: Poison activity at human topoisomerase-2alpha assessed as linear DNA formation at 125 uM using supercoiled pBR322 DNA as substrate after 60 mins by ethidium bromide staining based agarose gel electrophoresis method (reference value: […]). As to conditions: 1 h.
The target of series [16] is T1, DNA topoisomerase 2-alpha. The series is described as follows: Inhibition of human topoisomerase 2alpha using supercoiled pNO1 plasmid as substrate after 30 mins by HTS assay.

The values below come from ChEMBL document CHEMBL4393709, “Structure-guided optimization of 4,6-substituted-1,3,5-triazin-2(1H)-ones as catalytic inhibitors of human DNA topoisomerase IIα” (Eur J Med Chem, 2019).

As a reminder, the EC50 is the concentration at which the effect is half-maximal. A word on the IC50: it is the midpoint of a concentration-inhibition curve.

Activity calls are given as the source filed them. No cut-off for these calls is given here.

In the case of `O=c1nc(SCc2cccc(O)c2)nc(SCc2ccc(Cl)cc2)[nH]1`, the result in series [1] and in series [2] was inactive.
Consider `O=c1nc(SCc2c(F)cccc2F)nc(SCc2ccc(Cl)cc2)[nH]1`, for which the result in [1] and in [2] was inactive.
Take `COc1cc([C@@H]2c3cc4c(cc3[C@@H](O[C@@H]3O[C@@H]5CO[C@@H](C)O[C@H]5[C@H](O)[C@H]3O)[C@H]3COC(=O)[C@H]23)OCO4)cc(OC)c1O` [ETOPOSIDE]: the Activity in series [3] came to 25.79%; in [4], 35.56%; in [5] it was 23.9%; in series [6], 100%; in [7], 39.98%; in series [8] it was 14.7%. In addition, the Activity is 2.27% in [9]; 4.09% in series [10]; “Dose-dependent effect” in [11]; 93.4% in series [12]; 13.72% in [13]; 34.79% in series [15]. The concentration for a half-maximal effect (EC50) in series [14] lay within 60.5 to 93.4 µM.
For the molecule `NC(=O)c1cccc(CSc2nc(SCc3ccc(Cl)cc3)[nH]c(=O)n2)c1`, the result in series [1] and in [2] was inactive.
With `O=C(O)c1cccc(CSc2nc(SCc3ccccc3F)[nH]c(=O)n2)c1`, the outcome in [1] and in series [2] was inactive.
For the molecule `O=C(O)c1cccc(CSc2nc(SCc3ccc(Cl)cc3)[nH]c(=O)n2)c1`, the result in series [1] and in series [2] was inactive.
As to `O=C(O)c1cccc(CSc2nc(SCc3cccc(Cl)c3)[nH]c(=O)n2)c1`, the outcome in series [1] and in series [2] was inactive.
As for `O=c1nc(SCc2ccc(CO)cc2)nc(SCc2cccc(Cl)c2)[nH]1`, the result in [1] and in series [2] was inactive.
As for `CC(C)c1ccc(CSc2nc(SCc3ccc(Cl)cc3)[nH]c(=O)n2)cc1`, the result in series [1] and in series [2] was inactive.
`O=c1nc(SCc2cccc(O)c2)nc(SCc2ccccc2F)[nH]1`: the result in series [1] and in series [2] was inactive.
`O=c1nc(SCc2ccc3nonc3c2)nc(SCc2cccc(Cl)c2)[nH]1`: the result in series [1] and in series [2] was inactive.
For `O=c1nc(SCc2cc(F)cc(C(F)(F)F)c2)nc(SCc2ccccc2F)[nH]1`, the result in [1] and in series [2] was inactive. Also, the Activity worked out at 0% in series [5], 99.4% in series [6], 0% in series [8] and 12.5% in [12].
As for `O=c1nc(SCc2cccc(O)c2)nc(SCc2cccc(Cl)c2)[nH]1`, the outcome in series [1] and in series [2] was inactive.
As for `CC(C(=O)O)c1ccc(CSc2nc(SCc3ccc(Cl)cc3)[nH]c(=O)n2)cc1` (centres undefined), the result in [1] and in series [2] was inactive.
As to `O=c1nc(SCc2ccc3nonc3c2)nc(SCc2ccccc2F)[nH]1`, the result in series [1] and in [2] was inactive.
For the molecule `CC(C(=O)O)c1ccc(CSc2nc(SCc3ccccc3F)[nH]c(=O)n2)cc1` (centres undefined), the result in series [1] and in [2] was inactive.
Take `NC(=O)c1cccc(CSc2nc(SCc3ccccc3F)[nH]c(=O)n2)c1`: the result in series [1] and in series [2] was inactive.
For `CC(C(=O)O)c1ccc(CSc2nc(SCc3cccc(Cl)c3)[nH]c(=O)n2)cc1` (centres undefined), the outcome in series [1] and in [2] was inactive.
For the molecule `O=c1nc(SCc2ccc(CO)cc2)nc(SCc2ccc(Cl)cc2)[nH]1`, the outcome in [1] and in series [2] was inactive.
Take `O=c1nc(SCc2ccccc2)nc(SCc2cccc(Cl)c2)[nH]1`: the IC50 in [16] was determined as 57.6 µM.
For the molecule `O=c1nc(SCc2c(F)cccc2F)nc(SCc2cccc(Cl)c2)[nH]1`, the result in [1] and in [2] was inactive.
Take `NC(=O)c1cccc(CSc2nc(SCc3cccc(Cl)c3)[nH]c(=O)n2)c1`: the result in series [1] and in [2] was inactive.
In the case of `O=c1nc(SCc2cc(F)cc(C(F)(F)F)c2)nc(SCc2ccc(Cl)cc2)[nH]1`, the result in [1] and in [2] was inactive.
With `O=c1nc(SCc2cc(F)cc(C(F)(F)F)c2)nc(SCc2cccc(Cl)c2)[nH]1`, the Activity in series [5] came out at 0%; in series [6], 91.8%; in series [8] it was 0%; in series [12], 0%.
On to `O=c1nc(SCc2cc(F)c(F)cc2F)nc(SCc2ccc(Cl)cc2)[nH]1`, for which the result in series [1] and in series [2] was inactive.
As to `O=c1nc(SCc2ccc(CO)cc2)nc(SCc2ccccc2F)[nH]1`, the outcome in series [1] and in series [2] was inactive.
On to `O=c1nc(SCc2ccc(C(F)(F)F)cc2)nc(SCc2ccccc2F)[nH]1`, for which the Activity was found to be 0% in [5], 98.2% in series [6], 0% in series [8] and 0% in series [12].
For `O=c1nc(SCc2c(F)cccc2F)nc(SCc2ccccc2F)[nH]1`, the result in series [1] and in [2] was inactive.
